Measured values: ChEMBL document CHEMBL1155469, “Peptide nucleic acids conjugated to short basic peptides show improved pharmacokinetics and antisense activity in adipose tissue” (J Med Chem, 2010)
Blank lines part the entries; values can stand above or below the compound they belong to. Calls of active or inactive are those of the source. No cut-off for these calls is given here.

Columns and labels:
[1] = tested on: BCL1; test: Inhibition of PTEN expression in mouse BCL1 cells after 62 hrs by Western blotting; type: functional, cell-based; settings: BCL1, 62 h
In short: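 BCL1 cells were grown in DMEM with 10% FBS at 37 °C, 5% CO2. Compound was delivered to 2×10^6 cells by electroporation (200 V, 1000 uF, 13 ohms), and cells were harvested 62 h later. Western blot of RIPA lysates used rabbit anti-PTEN and anti-CD40 (1:1000) with HRP secondary and ECL detection. PTEN was normalized to CD40. n=3, mean ± SD.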

[2] = tested on: Mus musculus; test: Toxicity in Balb/C mouse assessed as change in serum AST levels at 10 to 40 mg/kg, ip administered thrice a week for 2 weeks measured 48 hrs after last dose; type: organism-based; parameters: dose 10-40 mg/kg, route intraperitoneal; settings: in vivo
In short: (§1)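 Male Balb/c mice, 6–8 wk, n=4/group, received compound i.p. in PBS (10 ul/g) 3x/wk for 2 wk. Body weight was monitored throughout. At 48 h after the last dose, mice were anesthetized with isoflurane and bled by cardiac puncture. Serum AST, ALT, BUN, bilirubin, glucose and triglycerides were compared with the saline group. ALT rise below 2x normal was counted as absent.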

[3] = tested on: Mus musculus; test: Inhibition of PTEN expression in Balb/C mouse kidney at 10 to 40 mg/kg, ip administered thrice a week for 2 weeks measured 48 hrs after last dose
[4] = tested on: Mus musculus; test: Toxicity in Balb/C mouse assessed as change in serum bilirubin levels at 10 to 40 mg/kg, ip administered thrice a week for 2 weeks measured 48 hrs after last dose; type: organism-based; parameters: dose 10-40 mg/kg, route intraperitoneal; settings: in vivo; in short: as §1
[5] = tested on: Mus musculus; test: Toxicity in Balb/C mouse assessed as change in serum triglyceride levels at 10 to 40 mg/kg, ip administered thrice a week for 2 weeks measured 48 hrs after last dose; type: organism-based; parameters: dose 10-40 mg/kg, route intraperitoneal; settings: in vivo; in short: as §1
[6] = tested on: Mus musculus; test: Toxicity in Balb/C mouse assessed as change in body weight at 10 to 40 mg/kg, ip administered thrice a week for 2 weeks measured 48 hrs after last dose; type: organism-based; parameters: dose 10-40 mg/kg, route intraperitoneal; settings: in vivo; in short: as §1
[7] = tested on: Mus musculus; test: Toxicity in Balb/C mouse assessed as increase in spleen weight at 40 mg/kg, ip administered thrice a week for 2 weeks measured 48 hrs after last dose; type: organism-based; parameters: dose 40 mg/kg, route intraperitoneal; settings: in vivo
In short: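 Male Balb/c mice, 6–8 wk, n=4/group, were dosed i.p. in PBS 3x/wk for 2 wk at 40 mg/kg. They were killed by cervical dislocation 48 h after the last dose. Spleen weight was taken at necropsy and compared with the saline-treated group.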

[8] = tested on: Mus musculus; test: Inhibition of PTEN expression in Balb/C mouse liver at 10 to 40 mg/kg, ip administered thrice a week for 2 weeks measured 48 hrs after last dose by Western blot analysis; type: functional, organism-based
In short: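 Male Balb/c mice, 6–8 wk, n=4/group, dosed i.p. in PBS 3x/wk for 2 wk and killed 48 h after the last dose. Tissue was homogenized in RIPA buffer with protease inhibitors, and protein was measured by Lowry assay. Lysates were run on 10% PAGE and blotted to PVDF. Blots were probed with rabbit anti-PTEN (1:1000) and HRP anti-rabbit (1:2500), with ECL detection.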

[9] = tested on: Mus musculus; test: Inhibition of PTEN expression in Balb/C mouse white adipose tissue assessed as reduction of full length transcript at 10 to 40 mg/kg, ip administered thrice a week for 2 weeks measured 48 hrs after last dose […]; type: functional, organism-based
[10] = tested on: Mus musculus; test: Inhibition of PTEN expression in Balb/C mouse white adipose tissue assessed as upregulation of isoform lacking exon at 10 to 40 mg/kg, ip administered thrice a week for 2 weeks measured 48 hrs after last dose […]; type: functional, organism-based
[11] = tested on: Mus musculus; test: Toxicity in Balb/C mouse assessed as change in serum ALT levels at 10 to 40 mg/kg, ip administered thrice a week for 2 weeks measured 48 hrs after last dose; type: organism-based; parameters: dose 10-40 mg/kg, route intraperitoneal; settings: in vivo; in short: as §1
[12] = tested on: Mus musculus; test: Toxicity in Balb/C mouse assessed as change in serum glucose levels at 10 to 40 mg/kg, ip administered thrice a week for 2 weeks measured 48 hrs after last dose; type: organism-based; parameters: dose 10-40 mg/kg, route intraperitoneal; settings: in vivo; in short: as §1
[13] = tested on: Mus musculus; test: Toxicity in Balb/C mouse assessed as change in blood urea nitrogen levels at 10 to 40 mg/kg, ip administered thrice a week for 2 weeks measured 48 hrs after last dose; type: organism-based; parameters: dose 10-40 mg/kg, route intraperitoneal; settings: in vivo; in short: as §1

Structure (SMILES): COCCO[C@@H]1[C@H](OP(=O)(S)OC[C@H]2O[C@@H](n3cc(C)c(=O)[nH]c3=O)C[C@@H]2OP(=O)(S)OC[C@H]2O[C@@H](n3cnc4c(N)ncnc43)[C@H](OCCOC)[C@@H]2OP(=O)(S)OC[C@H]2O[C@@H](n3cnc4c(=O)[nH]c(N)nc43)[C@H](OCCOC)[C@@H]2OP(=O)(S)OC[C@H]2O[C@@H](n3cnc4c(N)ncnc43)[C@H](OCCOC)[C@@H]2OP(=O)(S)OC[C@H]2O[C@@H](n3cnc4c(=O)[nH]c(N)nc43)[C@H](OCCOC)[C@@H]2OP(=O)(S)OC[C@H]2O[C@@H](n3cnc4c(N)ncnc43)[C@H](OCCOC)[C@@H]2OP(=O)(S)OC[C@H]2O[C@@H](n3cnc4c(N)ncnc43)[C@H](OCCOC)[C@@H]2OP(=O)(S)OC[C@H]2O[C@@H](n3cnc4c(N)ncnc43)[C@H](OCCOC)[C@@H]2OP(=O)(S)OC[C@H]2O[C@@H](n3cnc4c(=O)[nH]c(N)nc43)[C@H](OCCOC)[C@@H]2O)[C@@H](COP(=O)(S)O[C@H]2[C@@H](OCCOC)[C@H](n3ccc(N)nc3=O)O[C@@H]2COP(=O)(S)O[C@H]2[C@@H](OCCOC)[C@H](n3cnc4c(N)ncnc43)O[C@@H]2COP(=O)(S)O[C@H]2[C@@H](OCCOC)[C@H](n3ccc(N)nc3=O)O[C@@H]2COP(=O)(S)O[C@H]2C[C@H](n3cc(C)c(=O)[nH]c3=O)O[C@@H]2COP(=O)(S)O[C@H]2C[C@H](n3cc(C)c(=O)[nH]c3=O)O[C@@H]2COP(=O)(S)O[C@H]2C[C@H](n3cc(C)c(=O)[nH]c3=O)O[C@@H]2COP(=O)(S)O[C@H]2[C@@H](OCCOC)[C@H](n3cnc4c(=O)[nH]c(N)nc43)O[C@@H]2COP(=O)(S)O[C@H]2[C@@H](OCCOC)[C@H](n3cnc4c(N)ncnc43)O[C@@H]2COP(=O)(S)O[C@H]2C[C@H](n3cc(C)c(=O)[nH]c3=O)O[C@@H]2COP(=O)(S)O[C@H]2[C@@H](OCCOC)[C@H](n3cnc4c(N)ncnc43)O[C@@H]2CO)O[C@H]1n1ccc(N)nc1=O (some centres not stated)
IC50 [1]: 2200 nM

Structure (SMILES): Cc1cn(CC(=O)N(CCNC(=O)CN(CCNC(=O)CN(CCNC(=O)CN(CCNC(=O)CN(CCNC(=O)CN(CCNC(=O)CN(CCNC(=O)CN(CCNC(=O)CN(CCNC(=O)CN(CCNC(=O)CN(CCNC(=O)CN(CCNC(=O)[C@H](CCCCN)N(CCNC(=O)[C@H](CCCCN)NC(=O)[C@H](CCCCN)NC(=O)[C@H](CCCCN)NC(=O)[C@H](CCCCN)NC(=O)[C@H](CCCCN)NC(=O)[C@H](CCCCN)NC(=O)[C@H](CCCCN)NC(=O)[C@@H](N)CCCCN)C(=O)Cn2cc(C)c(=O)[nH]c2=O)C(=O)Cn2ccc(N)nc2=O)C(=O)Cn2cc(C)c(=O)[nH]c2=O)C(=O)Cn2cnc3c(N)ncnc32)C(=O)Cn2cnc3c(N)ncnc32)C(=O)Cn2ccc(N)nc2=O)C(=O)Cn2ccc(N)nc2=O)C(=O)Cn2cnc3c(N)ncnc32)C(=O)Cn2ccc(N)nc2=O)C(=O)Cn2cnc3c(N)ncnc32)C(=O)Cn2cc(C)c(=O)[nH]c2=O)C(=O)Cn2ccc(N)nc2=O)CC(=O)NCCN(CC(=O)NCCN(CC(=O)NCCN(CC(=O)N[C@@H](CCCCN)C(N)=O)C(=O)Cn2cnc3c(N)ncnc32)C(=O)Cn2cnc3c(=O)[nH]c(N)nc32)C(=O)Cn2ccc(N)nc2=O)c(=O)[nH]c1=O
Activity [2]: Non-toxic
inhibition [3]: inactive
Activity [4]: Non-toxic
Activity [5]: Non-toxic
Activity [6]: Non-toxic
Activity [7]: 145%
inhibition [8]: inactive
Activity [9]: inactive
Activity [10]: inactive
Activity [11]: Non-toxic
Activity [12]: Non-toxic
Activity [13]: Non-toxic

Structure (SMILES): Cc1cn(CC(=O)N(CCNC(=O)CN(CCN)C(=O)Cn2ccc(N)nc2=O)CC(=O)NCCN(CC(=O)NCCN(CC(=O)NCCN(CC(=O)NCCN(CC(=O)NCCN(CC(=O)NCCN(CC(=O)NCCN(CC(=O)NCCN(CC(=O)NCCN(CC(=O)NCCN(CC(=O)NCCN(CC(=O)NCCN(CC(=O)NCCN(CC(=O)N[C@@H](CCCCN)C(N)=O)C(=O)Cn2cnc3c(N)ncnc32)C(=O)Cn2ccc(N)nc2=O)C(=O)Cn2cnc3c(N)ncnc32)C(=O)Cn2cc(C)c(=O)[nH]c2=O)C(=O)Cn2ccc(N)nc2=O)C(=O)Cn2cc(C)c(=O)[nH]c2=O)C(=O)Cn2cnc3c(N)ncnc32)C(=O)Cn2ccc(N)nc2=O)C(=O)Cn2cnc3c(N)ncnc32)C(=O)Cn2ccc(N)nc2=O)C(=O)Cn2cnc3c(=O)[nH]c(N)nc32)C(=O)Cn2cnc3c(N)ncnc32)C(=O)Cn2ccc(N)nc2=O)c(=O)[nH]c1=O
IC50 [1]: 1000 nM

Further lines, results first:

IC50 [1]: 3200 nM
Structure (SMILES): Cc1cn(CC(=O)N(CCNC(=O)CN(CCNC(=O)CN(CCNC(=O)CN(CCNC(=O)CN(CCNC(=O)CN(CCNC(=O)CN(CCN)C(=O)Cn2cnc3c(N)ncnc32)C(=O)Cn2cc(C)c(=O)[nH]c2=O)C(=O)Cn2cnc3c(N)ncnc32)C(=O)Cn2cnc3c(=O)[nH]c(N)nc32)C(=O)Cn2cc(C)c(=O)[nH]c2=O)C(=O)Cn2cc(C)c(=O)[nH]c2=O)CC(=O)NCCN(CC(=O)NCCN(CC(=O)NCCN(CC(=O)NCCN(CC(=O)NCCN(CC(=O)NCCN(CC(=O)NCCN(CC(=O)NCCN(CC(=O)N[C@@H](CCCCN)C(N)=O)C(=O)Cn2cnc3c(N)ncnc32)C(=O)Cn2cnc3c(=O)[nH]c(N)nc32)C(=O)Cn2cnc3c(N)ncnc32)C(=O)Cn2cc(C)c(=O)[nH]c2=O)C(=O)Cn2ccc(N)nc2=O)C(=O)Cn2ccc(N)nc2=O)C(=O)Cn2cnc3c(N)ncnc32)C(=O)Cn2ccc(N)nc2=O)c(=O)[nH]c1=O

IC50 [1]: 2400 nM
Structure (SMILES): Cc1cn(CC(=O)N(CCNC(=O)CN(CCNC(=O)CN(CCNC(=O)CN(CCNC(=O)CN(CCN)C(=O)Cn2cnc3c(N)ncnc32)C(=O)Cn2cnc3c(=O)[nH]c(N)nc32)C(=O)Cn2cc(C)c(=O)[nH]c2=O)C(=O)Cn2cc(C)c(=O)[nH]c2=O)CC(=O)NCCN(CC(=O)NCCN(CC(=O)NCCN(CC(=O)NCCN(CC(=O)NCCN(CC(=O)NCCN(CC(=O)NCCN(CC(=O)NCCN(CC(=O)NCCN(CC(=O)NCCN(CC(=O)N[C@@H](CCCCN)C(N)=O)C(=O)Cn2cnc3c(N)ncnc32)C(=O)Cn2cnc3c(=O)[nH]c(N)nc32)C(=O)Cn2cnc3c(N)ncnc32)C(=O)Cn2cnc3c(=O)[nH]c(N)nc32)C(=O)Cn2cnc3c(N)ncnc32)C(=O)Cn2cc(C)c(=O)[nH]c2=O)C(=O)Cn2ccc(N)nc2=O)C(=O)Cn2ccc(N)nc2=O)C(=O)Cn2cnc3c(N)ncnc32)C(=O)Cn2ccc(N)nc2=O)c(=O)[nH]c1=O

IC50 [1]: 3000 nM
Structure (SMILES): Cc1cn(CC(=O)N(CCN)CC(=O)NCCN(CC(=O)NCCN(CC(=O)NCCN(CC(=O)NCCN(CC(=O)NCCN(CC(=O)NCCN(CC(=O)NCCN(CC(=O)NCCN(CC(=O)NCCN(CC(=O)NCCN(CC(=O)NCCN(CC(=O)NCCN(CC(=O)NCCN(CC(=O)NCCN(CC(=O)N[C@@H](CCCCN)C(N)=O)C(=O)Cn2cnc3c(=O)[nH]c(N)nc32)C(=O)Cn2cnc3c(N)ncnc32)C(=O)Cn2cnc3c(N)ncnc32)C(=O)Cn2cnc3c(N)ncnc32)C(=O)Cn2cnc3c(=O)[nH]c(N)nc32)C(=O)Cn2cnc3c(N)ncnc32)C(=O)Cn2cnc3c(=O)[nH]c(N)nc32)C(=O)Cn2cnc3c(N)ncnc32)C(=O)Cn2cc(C)c(=O)[nH]c2=O)C(=O)Cn2ccc(N)nc2=O)C(=O)Cn2ccc(N)nc2=O)C(=O)Cn2cnc3c(N)ncnc32)C(=O)Cn2ccc(N)nc2=O)C(=O)Cn2cc(C)c(=O)[nH]c2=O)c(=O)[nH]c1=O
